Target: Histone acetyltransferase p300 (Homo sapiens, UniProt Q09472)
Assay: Inhibition of human p300 HAT domain (1195 to 1673 residues) using histone H3 peptide and acetyl-coA as substrates preincubated for 10 mins followed by substrate addition and measured after 30 mins by beckman scintillation counting analysis
Outline: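 Recombinant human p300 HAT domain (10 nM) was preincubated with a dilution series of inhibitor for 10 min at 25 °C in 50 mM phosphate buffer, pH 7.0, with 0.01% Brij-35. The reaction was started with histone H3(1-21) peptide (20 μM) and Ac-CoA (1 μM ³H-Ac-CoA plus 19 μM unlabelled) and run 30 min at 25 °C. It was stopped with formic acid, spotted on P81 paper, washed 3× with 50 mM NaHCO₃, and counted by scintillation. IC50 came from a sigmoidal fit, mean of ≥3 experiments.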

Histone acetyltransferase p300, sequence (Q09472 whole entry, the tested form may be a part): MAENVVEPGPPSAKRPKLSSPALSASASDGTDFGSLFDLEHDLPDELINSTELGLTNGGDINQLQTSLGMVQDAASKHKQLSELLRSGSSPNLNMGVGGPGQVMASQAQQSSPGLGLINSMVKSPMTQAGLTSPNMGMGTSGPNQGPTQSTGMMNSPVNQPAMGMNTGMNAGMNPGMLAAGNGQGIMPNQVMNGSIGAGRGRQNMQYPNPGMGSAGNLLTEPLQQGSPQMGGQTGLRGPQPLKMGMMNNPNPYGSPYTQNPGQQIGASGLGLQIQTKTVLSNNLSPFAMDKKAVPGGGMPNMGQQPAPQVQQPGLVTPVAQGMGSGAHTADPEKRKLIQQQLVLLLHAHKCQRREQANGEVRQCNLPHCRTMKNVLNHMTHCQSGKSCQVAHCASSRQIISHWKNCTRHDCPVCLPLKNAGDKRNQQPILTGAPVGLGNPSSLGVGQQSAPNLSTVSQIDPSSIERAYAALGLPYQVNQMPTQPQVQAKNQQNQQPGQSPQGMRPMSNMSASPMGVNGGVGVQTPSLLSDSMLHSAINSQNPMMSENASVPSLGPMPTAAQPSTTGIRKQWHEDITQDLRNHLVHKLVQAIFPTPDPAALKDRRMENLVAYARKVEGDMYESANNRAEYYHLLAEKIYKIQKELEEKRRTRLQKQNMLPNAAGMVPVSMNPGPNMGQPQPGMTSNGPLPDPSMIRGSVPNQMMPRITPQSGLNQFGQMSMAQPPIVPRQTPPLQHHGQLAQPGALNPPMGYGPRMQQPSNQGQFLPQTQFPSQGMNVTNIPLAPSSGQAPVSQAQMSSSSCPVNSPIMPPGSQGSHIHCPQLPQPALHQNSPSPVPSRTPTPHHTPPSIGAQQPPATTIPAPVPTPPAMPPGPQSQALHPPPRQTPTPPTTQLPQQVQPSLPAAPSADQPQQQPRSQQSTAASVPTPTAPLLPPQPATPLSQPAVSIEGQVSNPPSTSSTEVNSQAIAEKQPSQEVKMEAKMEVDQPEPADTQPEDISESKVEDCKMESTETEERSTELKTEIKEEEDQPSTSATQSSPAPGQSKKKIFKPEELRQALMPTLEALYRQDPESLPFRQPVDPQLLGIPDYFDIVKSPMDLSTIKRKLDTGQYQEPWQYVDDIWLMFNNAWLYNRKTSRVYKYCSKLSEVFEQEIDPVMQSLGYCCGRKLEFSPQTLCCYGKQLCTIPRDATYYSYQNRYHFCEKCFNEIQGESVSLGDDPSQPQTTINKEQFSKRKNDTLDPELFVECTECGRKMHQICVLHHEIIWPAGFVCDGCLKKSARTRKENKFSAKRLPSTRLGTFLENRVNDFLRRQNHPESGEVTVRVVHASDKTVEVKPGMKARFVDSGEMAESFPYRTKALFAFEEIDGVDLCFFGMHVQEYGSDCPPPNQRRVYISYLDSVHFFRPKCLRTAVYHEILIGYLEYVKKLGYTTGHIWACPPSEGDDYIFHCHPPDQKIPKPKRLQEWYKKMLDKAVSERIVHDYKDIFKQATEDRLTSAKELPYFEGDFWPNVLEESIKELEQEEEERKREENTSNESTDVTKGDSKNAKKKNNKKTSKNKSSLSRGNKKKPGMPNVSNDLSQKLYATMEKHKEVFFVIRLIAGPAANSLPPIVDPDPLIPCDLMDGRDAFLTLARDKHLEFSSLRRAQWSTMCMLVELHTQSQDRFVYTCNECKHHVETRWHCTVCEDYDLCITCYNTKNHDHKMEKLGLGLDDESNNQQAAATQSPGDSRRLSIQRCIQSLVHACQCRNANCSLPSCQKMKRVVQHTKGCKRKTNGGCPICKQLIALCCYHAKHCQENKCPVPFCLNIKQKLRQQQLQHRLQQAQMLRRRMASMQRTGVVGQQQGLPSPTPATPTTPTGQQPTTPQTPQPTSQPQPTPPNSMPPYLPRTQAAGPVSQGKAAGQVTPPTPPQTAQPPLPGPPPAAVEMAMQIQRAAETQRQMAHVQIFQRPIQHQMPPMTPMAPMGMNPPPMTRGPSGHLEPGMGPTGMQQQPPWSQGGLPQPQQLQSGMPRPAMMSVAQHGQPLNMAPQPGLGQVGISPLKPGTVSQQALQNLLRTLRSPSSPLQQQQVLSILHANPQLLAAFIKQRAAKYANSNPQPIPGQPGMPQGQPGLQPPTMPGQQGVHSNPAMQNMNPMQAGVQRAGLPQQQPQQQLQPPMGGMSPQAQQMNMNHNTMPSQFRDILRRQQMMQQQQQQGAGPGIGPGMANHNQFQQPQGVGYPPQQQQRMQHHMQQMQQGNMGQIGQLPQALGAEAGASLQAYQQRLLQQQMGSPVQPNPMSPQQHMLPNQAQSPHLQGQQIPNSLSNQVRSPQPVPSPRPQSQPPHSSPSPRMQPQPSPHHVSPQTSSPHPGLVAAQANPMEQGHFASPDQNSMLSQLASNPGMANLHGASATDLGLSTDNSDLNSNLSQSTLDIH

Brc1ccc(-c2ncc(OCC3CCNCC3)nc2-c2ccc(Br)c(Br)c2)cc1Br
IC50: 10 µM
